Key:
Cytochrome P450 2D6 [1] = molecular target: T1, Cytochrome P450 2D6 (Homo sapiens, UniProt P10635, F120A); test: Vmax for oxidation to 3,4-OH-MA by cytochrome P450 2D6 (Phe120Ala mutant); expressed in 10E5 fluorescence units min-1 nmol-1 CYP; format: ADME
In short: (§1)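 E. coli membranes expressing His-tagged wild-type or Phe120Ala CYP2D6 (25 nM CYP) were incubated in 50 mM KPi pH 7.4 with 5 mM MgCl2. Substrate was tested at 10 concentrations, 0–200 µM. After 5 min preincubation at 37 °C, an NADPH-regenerating system was added (0.2 mM NADPH final). Reactions ran 10 min and were stopped with HClO4. Products were separated by C18 HPLC and read by fluorescence (ex 280/em 320 nm). Km and Vmax came from nonlinear regression of peak areas; at least two independent experiments.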

Cytochrome P450 2D6 [2] = molecular target: Cytochrome P450 2D6 (Homo sapiens, UniProt P10635); test: Vmax for oxidation to 3,4-OH-MA by cytochrome P450 2D6 (wild type pSP19T7LT); expressed in 10E5 fluorescence units min-1 nmol-1 CYP; format: ADME; in short: as §1
Cytochrome P450 2D6 [3] = molecular target: T1, Cytochrome P450 2D6; test: Vmax for oxidation to N-OH-MDMA by cytochrome P450 2D6 (Phe120Ala mutant); expressed in 10E5 fluorescence units min-1 nmol-1 CYP; format: ADME; in short: as §1
Cytochrome P450 2D6 [4] = molecular target: T1, Cytochrome P450 2D6; test: Vmax for oxidation to 3,4-OH-MA by cytochrome P450 2D6 (Phe120Ala mutant); expressed as 10E5 fluorescence units min-1 nmol-1 CYP; expressed in 10E5 fluorescence units min-1 nmol-1 CYP; format: ADME; in short: as §1
CNC(C)Cc1ccc2c(c1)OCO2 [5] = test: (§2) Michaelis-Menten constant for oxidation to N-OH-MDMA by cytochrome P450 2D6 (Phe120Ala mutant); format: ADME, Homo sapiens; in short: as §1
CCNC(C)Cc1ccc2c(c1)OCO2 [6] = test: as §2; format: ADME, Homo sapiens; in short: as §1
CCCNC(C)Cc1ccc2c(c1)OCO2 [7] = test: as §2; format: ADME, Homo sapiens; in short: as §1
[8] = tested on: CN[C@H](C)Cc1ccc2c(c1)OCO2; test: as §2; format: ADME, Homo sapiens; in short: as §1
[9] = tested on: CN[C@@H](C)Cc1ccc2c(c1)OCO2; test: as §2; format: ADME, Homo sapiens; in short: as §1
CNC(C)Cc1ccc2c(c1)OCO2 [10] = test: (§3) Michaelis-Menten constant for oxidation to 3,4-OH-MA by cytochrome P450 2D6 (Phe120Ala mutant); format: ADME, Homo sapiens; in short: as §1
CCNC(C)Cc1ccc2c(c1)OCO2 [11] = test: as §3; format: ADME, Homo sapiens; in short: as §1
CCCNC(C)Cc1ccc2c(c1)OCO2 [12] = test: as §3; format: ADME, Homo sapiens; in short: as §1
[13] = tested on: CN[C@H](C)Cc1ccc2c(c1)OCO2; test: as §3; format: ADME, Homo sapiens; in short: as §1
[14] = tested on: CN[C@@H](C)Cc1ccc2c(c1)OCO2; test: as §3; format: ADME, Homo sapiens; in short: as §1
CNC(C)Cc1ccc2c(c1)OCO2 [15] = test: (§4) Michaelis-Menten constant for oxidation to MDA by cytochrome P450 2D6 (Phe120Ala mutant); format: ADME, Homo sapiens; in short: as §1
CCNC(C)Cc1ccc2c(c1)OCO2 [16] = test: as §4; format: ADME, Homo sapiens; in short: as §1
CCCNC(C)Cc1ccc2c(c1)OCO2 [17] = test: as §4; format: ADME, Homo sapiens; in short: as §1
[18] = tested on: CN[C@H](C)Cc1ccc2c(c1)OCO2; test: as §4; format: ADME, Homo sapiens; in short: as §1
[19] = tested on: CN[C@@H](C)Cc1ccc2c(c1)OCO2; test: as §4; format: ADME, Homo sapiens; in short: as §1
[20] = substrate: CN[C@@H](C)Cc1ccc2c(c1)OCO2; test: (§5) Michaelis-Menten constant for oxidation to 3,4-OH-MA by cytochrome P450 2D6 (wild type pSP19T7LT); format: ADME, Homo sapiens; in short: as §1
[21] = substrate: CNC(C)Cc1ccc2c(c1)OCO2; test: as §5; format: ADME, Homo sapiens; in short: as §1
[22] = substrate: CCCNC(C)Cc1ccc2c(c1)OCO2; test: as §5; format: ADME, Homo sapiens; in short: as §1
[23] = substrate: CN[C@H](C)Cc1ccc2c(c1)OCO2; test: as §5; format: ADME, Homo sapiens; in short: as §1

T1 sequence (P10635 whole entry F120A): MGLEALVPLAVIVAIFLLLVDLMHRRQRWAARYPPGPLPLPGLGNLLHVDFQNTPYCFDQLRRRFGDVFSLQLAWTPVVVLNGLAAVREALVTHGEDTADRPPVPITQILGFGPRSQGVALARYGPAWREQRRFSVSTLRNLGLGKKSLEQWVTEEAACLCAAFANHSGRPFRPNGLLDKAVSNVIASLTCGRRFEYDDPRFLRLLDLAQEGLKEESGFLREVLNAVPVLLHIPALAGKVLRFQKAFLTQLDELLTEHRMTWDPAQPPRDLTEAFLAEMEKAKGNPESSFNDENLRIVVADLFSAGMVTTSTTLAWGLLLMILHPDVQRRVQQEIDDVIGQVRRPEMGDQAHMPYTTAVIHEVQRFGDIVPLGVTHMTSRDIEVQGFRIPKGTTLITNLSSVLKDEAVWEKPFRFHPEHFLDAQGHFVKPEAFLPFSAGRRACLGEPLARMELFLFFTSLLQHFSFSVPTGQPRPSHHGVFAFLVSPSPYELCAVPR

CCNC(C)Cc1ccc2c(c1)OCO2 (stereo not drawn)
Vmax (Cytochrome P450 2D6 [1]): 2.9 | Vmax (Cytochrome P450 2D6 [2]): 1.2 | Vmax (Cytochrome P450 2D6 [3]): 1.4

CN[C@@H](C)Cc1ccc2c(c1)OCO2
Vmax (Cytochrome P450 2D6 [3]): 8.4 | Vmax (Cytochrome P450 2D6 [4]): 2.4

CCCNC(C)Cc1ccc2c(c1)OCO2 (stereo not drawn)
Vmax (Cytochrome P450 2D6 [1]): 7.5 | Vmax (Cytochrome P450 2D6 [2]): 1.3 | Vmax (Cytochrome P450 2D6 [3]): 3

CN[C@H](C)Cc1ccc2c(c1)OCO2
Vmax (Cytochrome P450 2D6 [1]): 2.4 | Vmax (Cytochrome P450 2D6 [2]): 1.2 | Vmax (Cytochrome P450 2D6 [3]): 10.7

CNC(C)Cc1ccc2c(c1)OCO2 (stereo not drawn) [MIDOMAFETAMINE]
Vmax (Cytochrome P450 2D6 [1]): 2.2 | Vmax (Cytochrome P450 2D6 [2]): 1.2

Cytochrome P450 2D6 (Homo sapiens; F120A)
Km (CNC(C)Cc1ccc2c(c1)OCO2 [5]): 11.2 µM | Km (CCNC(C)Cc1ccc2c(c1)OCO2 [6]): 5.7 µM | Km (CCCNC(C)Cc1ccc2c(c1)OCO2 [7]): 28 µM | Km [8]: 20.6 µM | Km [9]: 6.9 µM | Km (CNC(C)Cc1ccc2c(c1)OCO2 [10]): 11.8 µM | Km (CCNC(C)Cc1ccc2c(c1)OCO2 [11]): 3.3 µM | Km (CCCNC(C)Cc1ccc2c(c1)OCO2 [12]): 5.2 µM | Km [13]: 13.2 µM | Km [14]: 4.9 µM | Km (CNC(C)Cc1ccc2c(c1)OCO2 [15]): 14.5 µM | kcat (CNC(C)Cc1ccc2c(c1)OCO2 [15]): 0.0583 s⁻¹ | Km (CCNC(C)Cc1ccc2c(c1)OCO2 [16]): 4.5 µM | kcat (CCNC(C)Cc1ccc2c(c1)OCO2 [16]): 0.07 s⁻¹ | Km (CCCNC(C)Cc1ccc2c(c1)OCO2 [17]): 9.1 µM | kcat (CCCNC(C)Cc1ccc2c(c1)OCO2 [17]): 0.122 s⁻¹ | Km [18]: 26.1 µM | kcat [18]: 0.0983 s⁻¹ | Km [19]: 10.3 µM | kcat [19]: 0.0633 s⁻¹

B1: Cytochrome P450 2D6 (Homo sapiens) (protein)
chain: MGLEALVPLAVIVAIFLLLVDLMHRRQRWAARYPPGPLPLPGLGNLLHVDFQNTPYCFDQLRRRFGDVFSLQLAWTPVVVLNGLAAVREALVTHGEDTADRPPVPITQILGFGPRSQGVFLARYGPAWREQRRFSVSTLRNLGLGKKSLEQWVTEEAACLCAAFANHSGRPFRPNGLLDKAVSNVIASLTCGRRFEYDDPRFLRLLDLAQEGLKEESGFLREVLNAVPVLLHIPALAGKVLRFQKAFLTQLDELLTEHRMTWDPAQPPRDLTEAFLAEMEKAKGNPESSFNDENLRIVVADLFSAGMVTTSTTLAWGLLLMILHPDVQRRVQQEIDDVIGQVRRPEMGDQAHMPYTTAVIHEVQRFGDIVPLGVTHMTSRDIEVQGFRIPKGTTLITNLSSVLKDEAVWEKPFRFHPEHFLDAQGHFVKPEAFLPFSAGRRACLGEPLARMELFLFFTSLLQHFSFSVPTGQPRPSHHGVFAFLVSPSPYELCAVPR
Km [20]: 3.3 µM | kcat [20]: 0.02 s⁻¹ | Km [21]: 1.9 µM | Km [22]: 1 µM | Km [23]: 2.7 µM

— ChEMBL document CHEMBL1141093, “Metabolic regio- and stereoselectivity of cytochrome P450 2D6 towards 3,4-methylenedioxy-N-alkylamphetamines: in silico predictions and experimental validation” (J Med Chem, 2005)
